Test results from ChEMBL document CHEMBL4376827, “Structure-Activity Relationship Studies To Identify Affinity Probes in Bis-aryl Sulfonamides That Prolong Immune Stimuli” (J Med Chem, 2019).

Legend:
THP-1 = assay: Cytotoxicity against human THP1 cells assessed as reduction in cell viability at 5 uM incubated for 18 hrs by MTT assay relative to control; details: thp-1, 18 h
Homo sapiens [1] = species: Homo sapiens; assay: Activation of LPS-induced NF-kappaB activity in human THP1-Blue-NF-kappaB cells assessed as increase in SEAP reporter activity at 5 uM incubated for 20 hrs by quanti-blue SEAP assay relative to control
Summary of the method: (§1)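 THP1-Blue NF-κB cells, 10^5/well, in RPMI with 10% FBS, pen/strep and Normocin. Compound (5 μM single point or graded concentrations, 0.05% DMSO) is added together with LPS; methods give final LPS 10 μg/mL, table footnote gives 10 ng/mL. Supernatant SEAP is read after 20 h by QuantiBlue colorimetry at 630 nm.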

Homo sapiens [2] = species: Homo sapiens; assay: Activation of IFNalpha signalling in human ISRE-bla-THP1 cells assessed as increase in type-1 IFN-alpha induced ISRE activity at 5 uM preincubated for 16 hrs followed by CCF4-AM substrate addition and measured after 3 hrs by FRET based assay relative to control; assay type: cell-based
Summary of the method: (§2)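 ISRE-bla THP-1 cells, 5×10^4/well, in RPMI with 10% dialyzed FBS, 0.1 mM non-essential amino acids, 1 mM pyruvate and pen/strep. Cells are co-treated with IFN-α (final 100 U/mL) and compound: 5 μM single point or graded concentrations, 0.05% DMSO. After 16 h, CCF4-AM is added for 3 h at RT in the dark.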

[3] = Activation of IFNalpha signalling in human ISRE-bla THP1 cells assessed as increase in type-1 IFN-alpha induced ISRE activity preincubated for 16 hrs followed by CCF4-AM substrate addition and measured after 3 hrs by FRET based assay; assay type: cell-based; details: THP-1
Summary of the method: as §2

[4] = Activation of LPS-induced NF-kappaB activity in human THP1-Blue-NF-kappaB cells assessed as increase in SEAP reporter activity incubated for 20 hrs by quanti-blue SEAP assay
Summary of the method: as §1

Structure (SMILES)	Activity (Homo sapiens [1]) [%]	EC50 [3] [µM]	EC50 [4] [µM]	Activity (THP-1) [%]	Activity (Homo sapiens [2]) [%]
CCOc1ccc(S(=O)(=O)Nc2ccc(Cl)cc2OC)cc1	141	–	–	78.3	109
CNC(=O)c1ccc(S(=O)(=O)Nc2cc(OC)c(Cl)cc2OC)cc1	103	–	–	77	105
COc1ccc(S(=O)(=O)Nc2cc(OC)c(Cl)cc2OC)cc1N	158	–	–	77.3	166
COc1cc(NS(=O)(=O)c2ccc(N)cc2)c(OC)cc1Cl	101	–	–	96	103
COc1cc(NS(=O)(=O)c2ccc(C(=O)O)cc2)c(OC)cc1Cl	89	–	–	98.2	104
COc1cc(NS(=O)(=O)c2ccc(CNC(=O)OC(C)(C)C)cc2)c(OC)cc1Cl	100	–	–	109.2	101
CCOc1ccc(S(=O)(=O)Nc2cc(OC)c(Br)cc2OC)cc1	176	–	–	68.8	235
COc1cc(NS(=O)(=O)c2ccc(CN)cc2)c(OC)cc1Cl	103	–	–	97	111
CCOc1ccc(S(=O)(=O)Nc2cc(OC)ccc2OC)cc1	116	–	–	73.1	96
COc1cc(NS(=O)(=O)c2ccccc2OC)c(OC)cc1Cl	96	–	–	92.1	101
COc1ccc(S(=O)(=O)Nc2cc(OC)c(Cl)cc2OC)cc1	226	1.4	1.85	69.6	219
CCOc1ccc(S(=O)(=O)N(CCCNC(=O)CCCCCNC(=O)c2ccc3c(c2)C(=O)OC32c3ccc(O)cc3Oc3cc(O)ccc32)c2cc(OC)c(Cl)cc2OC)cc1	–	–	–	98.1	96
CCOC(=O)c1ccc(S(=O)(=O)Nc2cc(OC)c(Cl)cc2OC)cc1	189	–	–	70.8	169
CCOc1ccc(S(=O)(=O)Nc2cc(OC)c(N)cc2OC)cc1	101	–	–	92.2	102
COc1cc(NS(=O)(=O)c2ccc(O)cc2)c(OC)cc1Cl	98	–	–	85.2	104
CCOc1ccc(S(=O)(=O)Nc2cc(OC)c(N=[N+]=[N-])cc2OC)cc1	215	–	–	76.6	201
COc1cc(NS(=O)(=O)c2ccc(OC)c(Br)c2)c(OC)cc1Cl	87	–	–	85	101
CCOc1ccc(S(=O)(=O)N(CCCNC(=O)CCCC[C@H]2SC[C@H]3NC(=O)N[C@H]32)c2cc(OC)c(N=[N+]=[N-])cc2OC)cc1	162	–	–	73.8	140
COc1cccc(S(=O)(=O)Nc2cc(OC)c(Cl)cc2OC)c1	116	–	–	79.6	104
COc1cc(NS(=O)(=O)c2ccc([N+](=O)[O-])cc2)c(OC)cc1Cl	101	–	–	97.4	103
COc1cc(NS(=O)(=O)c2ccc(C#N)cc2)c(OC)cc1Cl	97	–	–	102.9	106
CCOc1ccc(S(=O)(=O)Nc2cc(OC)c([N+](=O)[O-])cc2OC)cc1	133	–	–	79.2	110
CCOc1ccc(S(=O)(=O)N(CCCNC(=O)c2ccc(-c3c4ccc(=[N+](C)C)cc-4oc4cc(N(C)C)ccc34)c(C(=O)O)c2)c2cc(OC)c(Cl)cc2OC)cc1	111	–	–	76.9	123
COC(=O)c1ccc(S(=O)(=O)Nc2cc(OC)c(Cl)cc2OC)cc1	191	–	–	74.4	202
COc1cc(NS(=O)(=O)c2ccc(C(N)=O)cc2)c(OC)cc1Cl	103	–	–	91	94
COc1cc(NS(=O)(=O)c2ccc(OC)c(N=[N+]=[N-])c2)c(OC)cc1Cl	104	–	–	87.2	104

Now from value to molecule, other results behind:

Activity (Homo sapiens [1]) [%]	EC50 [3] [µM]	EC50 [4] [µM]	Structure (SMILES)	Activity (THP-1) [%]	Activity (Homo sapiens [2]) [%]
149	–	–	CCCOc1ccc(S(=O)(=O)Nc2cc(OC)c(Cl)cc2OC)cc1	71.3	125
102	–	–	CCCc1ccc(S(=O)(=O)Nc2cc(OC)c(Cl)cc2OC)cc1	85.7	103
135	–	–	CCCCCN(c1cc(OC)c(Cl)cc1OC)S(=O)(=O)c1ccc(OCC)cc1	72.9	105
227	–	–	CCCN(c1cc(OC)c(Cl)cc1OC)S(=O)(=O)c1ccc(OCC)cc1	71.6	199
175	–	–	CCOc1ccc(S(=O)(=O)N(CC(C)C)c2cc(OC)c(Cl)cc2OC)cc1	76.7	193
192	–	–	CCCCN(c1cc(OC)c(Cl)cc1OC)S(=O)(=O)c1ccc(OCC)cc1	77.7	156
134	–	–	CCOc1ccc(S(=O)(=O)N(CCCNC(=O)OC(C)(C)C)c2cc(OC)c(Cl)cc2OC)cc1	75.6	140
232	–	–	C#CCN(c1cc(OC)c(Cl)cc1OC)S(=O)(=O)c1ccc(OCC)cc1	72	213
181	–	–	CCOc1ccc(S(=O)(=O)N(Cc2ccccc2)c2cc(OC)c(Cl)cc2OC)cc1	71.7	159
182	–	–	C#CCCCN(c1cc(OC)c(Cl)cc1OC)S(=O)(=O)c1ccc(OCC)cc1	70.7	184
81	–	–	CCCCCCN(c1cc(OC)c(Cl)cc1OC)S(=O)(=O)c1ccc(OCC)cc1	95.2	99
199	–	–	CCOC(=O)CCCN(c1cc(OC)c(Cl)cc1OC)S(=O)(=O)c1ccc(OCC)cc1	80.1	199
138	–	–	CCOc1ccc(S(=O)(=O)N(CCCN)c2cc(OC)c(N=[N+]=[N-])cc2OC)cc1.Cl	68.9	117
217	–	–	C#CCN(c1cc(OC)c(N=[N+]=[N-])cc1OC)S(=O)(=O)c1ccc(OCC)cc1	73.4	182
189	3.04	3.32	CCOc1ccc(S(=O)(=O)N(CCCN)c2cc(OC)c(Cl)cc2OC)cc1.Cl	71	182
230	–	–	CCOc1ccc(S(=O)(=O)N(CCCC(=O)O)c2cc(OC)c(Cl)cc2OC)cc1	73.4	151

Activity (Homo sapiens [1]) [%]	EC50 [3] [µM]	EC50 [4] [µM]	Structure (SMILES)	Activity (THP-1) [%]	Activity (Homo sapiens [2]) [%]
202	–	–	CCOC(=O)CN(c1cc(OC)c(Cl)cc1OC)S(=O)(=O)c1ccc(OCC)cc1	81.4	184
108	–	–	CCCCCCCN(c1cc(OC)c(Cl)cc1OC)S(=O)(=O)c1ccc(OCC)cc1	90.4	95
195	–	–	CCOc1ccc(S(=O)(=O)N(CCCNC(=O)CCCC[C@H]2SC[C@H]3NC(=O)N[C@H]32)c2cc(OC)c(Cl)cc2OC)cc1	69.6	175
206	–	–	C#CCCN(c1cc(OC)c(Cl)cc1OC)S(=O)(=O)c1ccc(OCC)cc1	70.1	201
131	–	–	CCOc1ccc(S(=O)(=O)N(CCc2ccccc2)c2cc(OC)c(Cl)cc2OC)cc1	44	141
97	–	–	CCCCCCCCCCCCN(c1cc(OC)c(Cl)cc1OC)S(=O)(=O)c1ccc(OCC)cc1	93	100
206	–	–	CCNC(=O)CCCN(c1cc(OC)c(Cl)cc1OC)S(=O)(=O)c1ccc(OCC)cc1	78.2	137
126	–	–	CCOc1ccc(S(=O)(=O)Nc2ccc(Cl)c(OC)c2)cc1	83.7	99
179	–	–	CCOc1ccc(S(=O)(=O)Nc2cc(OC)c(Cl)c(OC)c2)cc1	71.4	218
76	–	–	CCOc1ccc(S(=O)(=O)N(c2cc(OC)c(Cl)cc2OC)C(C)C)cc1	103.2	169
98	–	–	COc1cc(NS(=O)(=O)c2ccc(Oc3ccccc3)cc2)c(OC)cc1Cl	91.3	95
219	–	–	CCOc1ccc(S(=O)(=O)N(CCCO)c2cc(OC)c(Cl)cc2OC)cc1	68.5	178
101	–	–	CCCCOc1ccc(S(=O)(=O)Nc2cc(OC)c(Cl)cc2OC)cc1	95.3	106
107	–	–	C#CCOCCOCCOCCN(c1cc(OC)c(Cl)cc1OC)S(=O)(=O)c1ccc(OCC)cc1	73.7	130
97	–	–	C#CCOc1ccc(S(=O)(=O)Nc2cc(OC)c(Cl)cc2OC)cc1	80.9	99
